Laboratory results published in ChEMBL document CHEMBL3098111, “Discovery of 2,5-diarylnicotinamides as selective orexin-2 receptor antagonists (2-SORAs)” (Bioorg Med Chem Lett, 2013).
Activity calls are given as the source filed them. No cut-off for these calls is given here.

Assays:
[1] = species: Bos taurus; assay: Inhibition of bovine PDE6 at 100 uM relative to control
[2] = system: Rattus norvegicus; assay: Antiinsomnic activity in rat EEG model assessed as increase in REM sleep time at 15 mg/kg, po; format: functional, organism-based; parameters: dose 15 mg/kg
Outline: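 Rats with EEG telemetry given 15 mg/kg orally during their active period, vehicle 20% Vitamin E TPGS in water. Sleep architecture (active wake, light sleep, delta and REM sleep) scored from EEG.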

[3] = molecular target: Caspase-6 (Homo sapiens) (UniProt P55212); assay: Inhibition of human caspase 6 at 10 uM relative to control
Sequence of Caspase-6 (Homo sapiens) (P55212 24-179 limits assumed): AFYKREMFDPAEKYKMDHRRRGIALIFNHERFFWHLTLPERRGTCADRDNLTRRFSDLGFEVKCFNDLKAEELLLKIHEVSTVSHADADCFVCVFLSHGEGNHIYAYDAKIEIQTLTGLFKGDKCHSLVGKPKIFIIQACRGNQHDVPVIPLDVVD
Sequence of Caspase-6 (Homo sapiens) (P55212 194-293 limits assumed): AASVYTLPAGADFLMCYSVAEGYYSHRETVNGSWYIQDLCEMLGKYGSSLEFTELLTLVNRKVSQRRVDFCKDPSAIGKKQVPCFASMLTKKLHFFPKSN

[4] = molecular target: Sodium-dependent dopamine transporter (Homo sapiens) (UniProt Q01959); assay: Inhibition of human DAT at 10 uM relative to control
Sequence of Sodium-dependent dopamine transporter (Homo sapiens) (Q01959 whole entry): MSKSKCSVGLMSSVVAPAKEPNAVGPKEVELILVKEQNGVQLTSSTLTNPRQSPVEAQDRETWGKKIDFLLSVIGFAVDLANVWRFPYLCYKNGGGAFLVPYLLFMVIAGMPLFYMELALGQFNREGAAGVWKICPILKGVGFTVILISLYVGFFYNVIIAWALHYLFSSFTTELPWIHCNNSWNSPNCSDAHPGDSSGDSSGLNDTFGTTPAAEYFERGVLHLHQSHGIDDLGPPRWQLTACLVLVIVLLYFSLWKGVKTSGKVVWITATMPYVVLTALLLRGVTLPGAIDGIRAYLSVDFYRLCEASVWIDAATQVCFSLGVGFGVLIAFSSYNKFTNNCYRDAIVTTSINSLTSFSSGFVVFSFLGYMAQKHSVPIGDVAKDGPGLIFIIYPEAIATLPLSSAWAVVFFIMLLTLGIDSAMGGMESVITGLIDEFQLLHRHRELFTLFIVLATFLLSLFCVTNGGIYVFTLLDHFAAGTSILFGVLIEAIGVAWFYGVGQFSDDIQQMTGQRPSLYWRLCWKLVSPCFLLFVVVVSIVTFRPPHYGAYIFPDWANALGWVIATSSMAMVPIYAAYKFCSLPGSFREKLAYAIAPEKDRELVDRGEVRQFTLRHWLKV

[5] = molecular target: Muscarinic acetylcholine receptor M1 (Homo sapiens) (UniProt P11229); assay: Inhibition of human muscarinic M1 receptor at 10 uM relative to control
[6] = molecular target: Melanocortin receptor 3 (Homo sapiens) (UniProt P41968); assay: Inhibition of human MC3 receptor at 10 uM relative to control
Sequence of Melanocortin receptor 3 (Homo sapiens) (P41968 whole entry): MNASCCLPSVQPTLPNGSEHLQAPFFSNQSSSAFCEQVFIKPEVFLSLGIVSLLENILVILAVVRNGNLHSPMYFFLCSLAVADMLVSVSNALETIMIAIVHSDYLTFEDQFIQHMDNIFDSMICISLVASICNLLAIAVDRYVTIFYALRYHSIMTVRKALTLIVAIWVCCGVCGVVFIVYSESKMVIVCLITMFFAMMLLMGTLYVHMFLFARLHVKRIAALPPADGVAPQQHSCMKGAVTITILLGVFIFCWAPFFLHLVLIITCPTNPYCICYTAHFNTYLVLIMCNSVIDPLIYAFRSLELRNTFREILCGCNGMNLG

[7] = molecular target: Endothelin receptor type B (Homo sapiens) (UniProt P24530); assay: Inhibition of human ETB receptor at 10 uM relative to control
[8] = species: Oryctolagus cuniculus; assay: Inhibition of rabbit monoamine transporter at 0.1 uM relative to control
[9] = molecular target: cGMP-specific 3',5'-cyclic phosphodiesterase (Homo sapiens) (UniProt O76074); assay: Inhibition of human PDE5 at 100 uM relative to control
[10] = molecular target: 5-hydroxytryptamine receptor 1B (Rattus norvegicus) (UniProt P28564); assay: Inhibition of rat 5-HT1B receptor at 1 uM relative to control
Sequence of 5-hydroxytryptamine receptor 1B (Rattus norvegicus) (P28564 whole entry): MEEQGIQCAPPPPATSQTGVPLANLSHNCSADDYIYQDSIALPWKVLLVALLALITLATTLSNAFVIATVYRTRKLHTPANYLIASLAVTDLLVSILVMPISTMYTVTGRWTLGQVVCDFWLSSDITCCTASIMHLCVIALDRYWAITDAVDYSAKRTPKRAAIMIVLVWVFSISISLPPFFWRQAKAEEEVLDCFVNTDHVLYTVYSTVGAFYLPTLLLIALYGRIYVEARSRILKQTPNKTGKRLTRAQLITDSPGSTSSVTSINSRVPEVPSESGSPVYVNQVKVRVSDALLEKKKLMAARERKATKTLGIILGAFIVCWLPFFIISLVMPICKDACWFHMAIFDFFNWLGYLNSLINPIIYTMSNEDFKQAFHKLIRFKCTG

[11] = molecular target: Beta-2 adrenergic receptor (Homo sapiens) (UniProt P07550); assay: Inhibition of human beta2 adrenergic receptor at 10 uM relative to control
[12] = molecular target: Vascular endothelial growth factor receptor 1 (Homo sapiens) (UniProt P17948); assay: Inhibition of human FLT1 at 10 uM relative to control
Sequence of Vascular endothelial growth factor receptor 1 (Homo sapiens) (P17948 whole entry): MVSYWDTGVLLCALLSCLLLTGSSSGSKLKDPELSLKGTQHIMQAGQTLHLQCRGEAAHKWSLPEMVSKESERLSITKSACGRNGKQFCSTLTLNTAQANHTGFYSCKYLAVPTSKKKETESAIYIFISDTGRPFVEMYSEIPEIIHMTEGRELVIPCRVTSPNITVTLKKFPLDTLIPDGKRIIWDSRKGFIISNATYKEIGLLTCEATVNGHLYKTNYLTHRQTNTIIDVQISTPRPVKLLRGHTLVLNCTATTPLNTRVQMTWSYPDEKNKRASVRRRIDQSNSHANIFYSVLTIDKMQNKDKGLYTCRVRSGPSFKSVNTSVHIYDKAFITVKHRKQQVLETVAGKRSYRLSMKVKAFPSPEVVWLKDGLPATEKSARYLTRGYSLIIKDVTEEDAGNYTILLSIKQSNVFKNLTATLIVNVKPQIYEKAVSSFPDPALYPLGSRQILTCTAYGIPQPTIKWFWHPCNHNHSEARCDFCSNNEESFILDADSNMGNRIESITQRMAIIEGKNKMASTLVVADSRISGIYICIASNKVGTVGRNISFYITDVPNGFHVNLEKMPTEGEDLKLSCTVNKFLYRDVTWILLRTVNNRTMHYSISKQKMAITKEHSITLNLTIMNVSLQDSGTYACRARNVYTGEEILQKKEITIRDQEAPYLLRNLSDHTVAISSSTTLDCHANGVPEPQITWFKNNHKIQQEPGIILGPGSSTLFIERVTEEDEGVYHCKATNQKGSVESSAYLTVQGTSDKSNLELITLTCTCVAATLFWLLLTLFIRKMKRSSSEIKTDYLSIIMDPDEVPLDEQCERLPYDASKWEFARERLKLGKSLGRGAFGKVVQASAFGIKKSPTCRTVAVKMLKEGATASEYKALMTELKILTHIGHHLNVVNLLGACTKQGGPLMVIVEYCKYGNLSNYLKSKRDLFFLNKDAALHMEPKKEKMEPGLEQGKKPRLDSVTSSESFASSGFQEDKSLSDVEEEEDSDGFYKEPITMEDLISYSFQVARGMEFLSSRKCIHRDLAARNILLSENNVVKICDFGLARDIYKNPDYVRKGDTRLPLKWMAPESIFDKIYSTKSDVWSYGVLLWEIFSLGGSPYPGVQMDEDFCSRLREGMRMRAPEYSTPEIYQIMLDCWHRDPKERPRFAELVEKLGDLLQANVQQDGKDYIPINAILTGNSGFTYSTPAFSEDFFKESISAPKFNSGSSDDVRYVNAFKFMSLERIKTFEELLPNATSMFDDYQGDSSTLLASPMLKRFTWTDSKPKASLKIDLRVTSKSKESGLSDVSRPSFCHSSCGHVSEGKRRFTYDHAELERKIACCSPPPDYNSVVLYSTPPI

[13] = molecular target: Kappa-type opioid receptor (Homo sapiens) (UniProt P41145); assay: Inhibition of human kappa opioid receptor at 10 uM relative to control
[14] = molecular target: D(3) dopamine receptor (Homo sapiens, UniProt P35462); assay: Inhibition of human dopamine D3 receptor at 0.1 uM relative to control
Sequence of D(3) dopamine receptor (P35462 whole entry): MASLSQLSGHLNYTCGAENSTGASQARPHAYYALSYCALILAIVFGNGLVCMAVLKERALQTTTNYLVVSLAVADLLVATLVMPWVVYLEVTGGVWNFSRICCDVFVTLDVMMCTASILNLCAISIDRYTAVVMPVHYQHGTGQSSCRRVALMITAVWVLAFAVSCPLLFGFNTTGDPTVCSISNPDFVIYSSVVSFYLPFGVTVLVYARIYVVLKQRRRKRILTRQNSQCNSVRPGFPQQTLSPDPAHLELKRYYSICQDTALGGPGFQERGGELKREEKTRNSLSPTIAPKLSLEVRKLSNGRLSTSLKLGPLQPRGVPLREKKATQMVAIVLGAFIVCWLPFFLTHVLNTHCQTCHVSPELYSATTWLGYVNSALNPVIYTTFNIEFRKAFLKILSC

[15] = species: Oryctolagus cuniculus; assay: Inhibition of rabbit monoamine transporter at 10 uM relative to control
[16] = molecular target: Peroxisome proliferator-activated receptor alpha (Homo sapiens) (UniProt Q07869); assay: Inhibition of human PPARalpha at 10 uM relative to control
[17] = molecular target: D(4) dopamine receptor (Homo sapiens) (UniProt P21917); assay: Inhibition of human dopamine D4.4 receptor at 10 uM relative to control
Sequence of D(4) dopamine receptor (Homo sapiens) (P21917 whole entry): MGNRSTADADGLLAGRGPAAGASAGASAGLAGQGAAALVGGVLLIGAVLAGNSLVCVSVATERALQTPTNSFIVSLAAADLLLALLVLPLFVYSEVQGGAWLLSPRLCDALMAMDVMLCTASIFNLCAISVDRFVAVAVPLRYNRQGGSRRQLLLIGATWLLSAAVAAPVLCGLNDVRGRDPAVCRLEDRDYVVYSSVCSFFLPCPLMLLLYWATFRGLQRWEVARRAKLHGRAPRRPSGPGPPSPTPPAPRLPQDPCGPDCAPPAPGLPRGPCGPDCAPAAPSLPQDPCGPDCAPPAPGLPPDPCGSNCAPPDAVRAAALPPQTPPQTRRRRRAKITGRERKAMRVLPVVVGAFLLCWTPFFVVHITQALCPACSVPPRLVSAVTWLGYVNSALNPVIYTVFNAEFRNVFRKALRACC

[18] = molecular target: Oxytocin receptor (Homo sapiens) (UniProt P30559); assay: Inhibition of human oxytocin receptor at 10 uM relative to control
[19] = molecular target: Delta-type opioid receptor (Homo sapiens) (UniProt P41143); assay: Inhibition of human delta opioid receptor at 10 uM relative to control
Sequence of Delta-type opioid receptor (Homo sapiens) (P41143 whole entry): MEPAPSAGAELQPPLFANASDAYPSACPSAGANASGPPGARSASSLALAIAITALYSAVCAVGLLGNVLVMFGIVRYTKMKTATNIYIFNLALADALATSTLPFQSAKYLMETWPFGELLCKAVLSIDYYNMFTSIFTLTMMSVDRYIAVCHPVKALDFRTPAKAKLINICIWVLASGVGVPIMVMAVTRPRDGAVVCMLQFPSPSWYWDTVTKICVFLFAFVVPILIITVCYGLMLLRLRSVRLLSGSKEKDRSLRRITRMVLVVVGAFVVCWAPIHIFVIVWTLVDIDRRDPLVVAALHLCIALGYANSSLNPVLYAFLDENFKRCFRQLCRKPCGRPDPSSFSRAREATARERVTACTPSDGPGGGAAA

[20] = molecular target: Mu-type opioid receptor (Homo sapiens, UniProt P35372); assay: Inhibition of human mu opioid receptor at 0.1 uM relative to control
[21] = molecular target: Somatostatin receptor type 2 (Homo sapiens) (UniProt P30874); assay: Inhibition of human SST2 receptor at 10 uM relative to control
[22] = molecular target: Prostaglandin E2 receptor EP1 subtype (Homo sapiens) (UniProt P34995); assay: Inhibition of human prostanoid EP1 receptor at 10 uM relative to control
[23] = molecular target: T1, 5-hydroxytryptamine receptor 1A (Homo sapiens) (UniProt P08908); assay: Inhibition of human 5-HT1A receptor at 0.1 uM relative to control
T1 sequence (whole entry): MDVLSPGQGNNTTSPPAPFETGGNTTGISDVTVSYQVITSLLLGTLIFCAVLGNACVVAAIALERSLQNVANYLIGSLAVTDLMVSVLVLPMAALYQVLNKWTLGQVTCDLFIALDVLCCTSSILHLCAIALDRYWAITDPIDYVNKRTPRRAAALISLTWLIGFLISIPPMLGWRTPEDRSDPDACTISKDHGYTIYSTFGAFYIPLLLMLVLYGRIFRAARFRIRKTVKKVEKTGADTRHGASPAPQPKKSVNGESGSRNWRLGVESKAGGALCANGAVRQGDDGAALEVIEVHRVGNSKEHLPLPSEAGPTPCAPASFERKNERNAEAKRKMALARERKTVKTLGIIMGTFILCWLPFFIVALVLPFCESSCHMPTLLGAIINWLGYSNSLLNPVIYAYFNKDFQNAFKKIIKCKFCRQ

[24] = molecular target: Proto-oncogene tyrosine-protein kinase Src (Homo sapiens) (UniProt P12931); assay: Inhibition of human SRC at 10 uM relative to control
[25] = molecular target: Estrogen receptor beta (Homo sapiens) (UniProt Q92731); assay: Inhibition of human ERbeta receptor at 10 uM relative to control
[26] = molecular target: Beta-3 adrenergic receptor (Homo sapiens) (UniProt P13945); assay: Inhibition of human beta3 adrenergic receptor at 10 uM relative to control
Sequence of Beta-3 adrenergic receptor (Homo sapiens) (P13945 whole entry, looked up): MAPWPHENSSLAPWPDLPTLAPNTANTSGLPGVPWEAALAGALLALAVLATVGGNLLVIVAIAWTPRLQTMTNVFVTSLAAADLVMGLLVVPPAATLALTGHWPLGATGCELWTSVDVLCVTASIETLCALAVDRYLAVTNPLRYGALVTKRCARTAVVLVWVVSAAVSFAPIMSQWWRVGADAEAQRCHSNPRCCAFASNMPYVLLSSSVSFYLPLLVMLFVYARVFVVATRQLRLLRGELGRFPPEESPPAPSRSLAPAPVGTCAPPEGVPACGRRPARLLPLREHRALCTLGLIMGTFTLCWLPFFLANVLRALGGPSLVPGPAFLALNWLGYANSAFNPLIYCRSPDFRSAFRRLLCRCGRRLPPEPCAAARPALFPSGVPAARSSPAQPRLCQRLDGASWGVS

[27] = species: Gallus gallus; assay: Inhibition of chicken MT receptor at 10 uM relative to control
[28] = species: Rattus norvegicus; assay: Inhibition of rat N-type calcium channel at 10 uM relative to control
[29] = species: Rattus norvegicus; assay: Inhibition of rat GABA transporter at 10 uM relative to control
[30] = molecular target: Estrogen receptor (Homo sapiens) (UniProt P03372); assay: Inhibition of human ERalpha receptor at 10 uM relative to control
[31] = molecular target: Nociceptin receptor (Homo sapiens) (UniProt P41146); assay: Inhibition of human ORL1 receptor at 10 uM relative to control
[32] = molecular target: Polyunsaturated fatty acid lipoxygenase ALOX12 (Homo sapiens) (UniProt P18054); assay: Inhibition of human 12-lipoxygenase at 10 uM relative to control
[33] = molecular target: Alpha-2B adrenergic receptor (Homo sapiens) (UniProt P18089); assay: Inhibition of human alpha2B adrenergic receptor at 10 uM relative to control
Sequence of Alpha-2B adrenergic receptor (Homo sapiens) (P18089 whole entry): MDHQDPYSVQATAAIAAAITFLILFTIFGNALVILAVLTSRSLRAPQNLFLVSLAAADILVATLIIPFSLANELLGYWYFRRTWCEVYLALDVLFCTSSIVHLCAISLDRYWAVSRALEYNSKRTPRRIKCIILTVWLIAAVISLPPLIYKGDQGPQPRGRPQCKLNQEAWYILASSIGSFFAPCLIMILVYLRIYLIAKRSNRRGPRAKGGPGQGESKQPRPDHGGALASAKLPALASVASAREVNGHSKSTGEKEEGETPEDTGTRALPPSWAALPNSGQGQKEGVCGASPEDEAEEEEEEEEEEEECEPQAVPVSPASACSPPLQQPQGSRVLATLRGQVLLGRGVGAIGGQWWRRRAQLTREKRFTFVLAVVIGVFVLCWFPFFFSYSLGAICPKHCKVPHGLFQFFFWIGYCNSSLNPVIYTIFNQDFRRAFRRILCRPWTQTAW

[34] = molecular target: Nitric oxide synthase 1 (Rattus norvegicus) (UniProt P29476); assay: Inhibition of rat nNOS at 10 uM relative to control
[35] = species: Cavia porcellus; assay: Inhibition of guinea pig adenosine transporter at 10 uM relative to control
[36] = molecular target: Phosphodiesterase 3 (Homo sapiens) (UniProt Q14432+Q13370); assay: Inhibition of human PDE3 at 100 uM relative to control; format: protein assay
[37] = molecular target: Adrenergic receptor alpha-1 (Rattus norvegicus) (UniProt P15823+P23944+P43140); assay: Inhibition of rat alpha1 adrenergic receptor at 10 uM relative to control
[38] = species: Bos taurus; assay: Inhibition of bovine PDE1 at 100 uM relative to control
[39] = molecular target: Melanocortin receptor 4 (Homo sapiens) (UniProt P32245); assay: Inhibition of human MC4 receptor at 10 uM relative to control

## COc1ccc(CNC(=O)c2cc(-c3cc(Cl)cc(Cl)c3)cnc2-c2cccnc2)cc1OC
[1]
  inhibition: 16%
[2]
  Activity: Active
[3]
  inhibition: 7%
[4]
  inhibition: -7%
[5]
  inhibition: 0%
[6]
  inhibition: 2%
[7]
  inhibition: 8%
[8]
  inhibition: 7%
[9]
  inhibition: -8%
[10]
  inhibition: 30%
[11]
  inhibition: 23%
[12]
  inhibition: 20%
[13]
  inhibition: 9%
[14]
  inhibition: 3%
[15]
  inhibition: 52%
[16]
  inhibition: 5%
[17]
  inhibition: 3%
[18]
  inhibition: 14%
[19]
  inhibition: 8%
[20]
  inhibition: -3%
[21]
  inhibition: -3%
[22]
  inhibition: 10%
[23]
  inhibition: 10%
[24]
  inhibition: -5%
[25]
  inhibition: -7%
[26]
  inhibition: 24%
[27]
  inhibition: 22%
[28]
  inhibition: 2%
[29]
  inhibition: 3%
[30]
  inhibition: 20%
[31]
  inhibition: 9%
[32]
  inhibition: 11%
[33]
  inhibition: 34%
[34]
  inhibition: -1%
[35]
  inhibition: 69%
[36]
  inhibition: 0%
[37]
  inhibition: -4%
[38]
  inhibition: -3%
[39]
  inhibition: 6%
